Reference: ChEMBL document CHEMBL5608193, “Discovery of bivalent small molecule degraders of cyclin-dependent kinase 7 (CDK7)” (Eur J Med Chem, 2024)
Calls of active or inactive are those of the source. No cut-off for these calls is given here.

Key:
[1] = target: T1, CDK7/Cyclin H/MNAT1 (Homo sapiens, UniProt P50613); assay: Inhibition of CDK7/CycH/MNAT1 (unknown origin) assessed as change in TR-FRET ratio using Cdk7/9tide as substrate and ATP by in vitro Adapta Eu kinase assay; format: protein-complex assay
Method in brief: (§1)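 Adapta Eu kinase assay run at ThermoFisher on CDK7/Cyclin H/MNAT1 with ATP at Km.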

[2] = target: T2, Protein cereblon/Cyclin-dependent kinase 7 (Homo sapiens) (UniProt P50613+Q96SW2); assay: PROTAC activity at CDK7/CRBN in human Jurkat cells assessed as degradation of CDK7 at 0.1 uM measured after 16 hrs incubation by immunoblot analysis; format: cell-based
Method in brief: (§2)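 Jurkat cells exposed to CRBN-recruiting bivalent compounds at 0.1 or 1 μM for 16 h. Lysed in RIPA with protease/phosphatase inhibitors, BCA-normalized, run on 4–20% SDS-PAGE and blotted to nitrocellulose. Probed with anti-CDK7 (1:1000) and β-actin (1:5000) overnight at 4 °C, IRDye secondaries, near-infrared imaging.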

[3] = target: T2, Protein cereblon/Cyclin-dependent kinase 7 (Homo sapiens); assay: PROTAC activity at CDK7/CRBN in human Jurkat cells assessed as degradation of CDK7 at 1 uM measured after 16 hrs incubation by immunoblot analysis; format: cell-based; method in brief: as §2
[4] = target: T3, von Hippel-Lindau disease tumor suppressor/Cyclin-dependent kinase 7 (Homo sapiens) (UniProt P50613+P40337); assay: PROTAC activity at CDK7/VHL in human Jurkat cells assessed as degradation of CDK7 at 0.1 uM measured after 16 hrs incubation by immunoblot analysis relative to control; format: cell-based
Method in brief: (§3)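 Jurkat cells given VHL-recruiting compounds at 0.1 or 1 μM for 16 h. RIPA lysis, BCA normalization, 4–20% SDS-PAGE, nitrocellulose transfer. CDK7 (1:1000) and β-actin probed overnight at 4 °C, IRDye secondaries, Odyssey detection. Quantified against control, mean ± SEM from three independent biological replicates.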

[5] = target: T3, von Hippel-Lindau disease tumor suppressor/Cyclin-dependent kinase 7 (Homo sapiens); assay: PROTAC activity at CDK7/VHL in human Jurkat cells assessed as degradation of CDK7 at 1 uM measured after 16 hrs incubation by immunoblot analysis relative to control; format: cell-based; method in brief: as §3
[6] = target: T1, CDK7/Cyclin H/MNAT1; assay: Inhibition of recombinant GST-tagged CDK7/CycH/MAT1 (unknown origin) extracted from baculo-virus infected Sf9 insect cells assessed as inhibition constant using ATP containing 32P measured after 15 mins by Beckman liquid scintillation counter analysis; format: cell-free
[7] = target: T1, CDK7/Cyclin H/MNAT1; assay: Inhibition of CDK7/CycH/MAT1 (unknown origin); set-up: species or system Sf9; method in brief: as §1
[8] = tested on: Jurkat; assay: Antiproliferative activity against human Jurkat cells assessed as cell viability measured after 72 hrs by CellTiter-Glo assay; format: functional, cell-based
Method in brief: (§4)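 Cells grown in RPMI 1640 with 10% heat-inactivated FBS and penicillin/streptomycin at 37 °C, 5% CO2, mycoplasma-negative. Seeded at 10^4/ml. Compounds dispensed digitally from 10 mM or 1 mM DMSO stocks, DMSO equalized, triplicate wells. After 72 h, CellTiter-Glo added for 10–15 min at room temperature and luminescence read.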

[9] = tested on: OVCAR-3; assay: Antiproliferative activity against human OVCAR-3 cells assessed as cell viability measured after 72 hrs by CellTiter-Glo assay; format: functional, cell-based; settings: OVCAR-3, 72 h; method in brief: as §4
[10] = tested on: SU-DHL-5; assay: Antiproliferative activity against human SU-DHL-5 cells assessed as cell viability measured after 72 hrs by CellTiter-Glo assay; format: functional, cell-based; settings: SU-DHL-5, 72 h; method in brief: as §4
[11] = tested on: MOLT-4; assay: Antiproliferative activity against human MOLT-4 cells assessed as cell viability measured after 72 hrs by CellTiter-Glo assay; format: functional, cell-based; settings: MOLT-4, 72 h; method in brief: as §4
[12] = tested on: A549; assay: Antiproliferative activity against human A549 cells assessed as cell viability measured after 72 hrs by CellTiter-Glo assay; format: functional, cell-based; settings: A549, 72 h; method in brief: as §4

T2 sequence (P50613 whole entry, looked up): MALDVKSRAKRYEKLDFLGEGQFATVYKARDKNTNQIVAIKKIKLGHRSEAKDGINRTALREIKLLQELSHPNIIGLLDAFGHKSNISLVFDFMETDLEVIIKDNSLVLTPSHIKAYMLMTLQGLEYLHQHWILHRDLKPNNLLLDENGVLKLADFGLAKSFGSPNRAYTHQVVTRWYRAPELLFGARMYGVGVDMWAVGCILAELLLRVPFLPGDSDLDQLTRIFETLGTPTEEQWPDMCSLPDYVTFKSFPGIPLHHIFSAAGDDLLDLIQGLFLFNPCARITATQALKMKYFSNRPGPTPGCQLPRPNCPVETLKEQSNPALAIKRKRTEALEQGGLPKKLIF
T2 sequence (Q96SW2 whole entry, looked up): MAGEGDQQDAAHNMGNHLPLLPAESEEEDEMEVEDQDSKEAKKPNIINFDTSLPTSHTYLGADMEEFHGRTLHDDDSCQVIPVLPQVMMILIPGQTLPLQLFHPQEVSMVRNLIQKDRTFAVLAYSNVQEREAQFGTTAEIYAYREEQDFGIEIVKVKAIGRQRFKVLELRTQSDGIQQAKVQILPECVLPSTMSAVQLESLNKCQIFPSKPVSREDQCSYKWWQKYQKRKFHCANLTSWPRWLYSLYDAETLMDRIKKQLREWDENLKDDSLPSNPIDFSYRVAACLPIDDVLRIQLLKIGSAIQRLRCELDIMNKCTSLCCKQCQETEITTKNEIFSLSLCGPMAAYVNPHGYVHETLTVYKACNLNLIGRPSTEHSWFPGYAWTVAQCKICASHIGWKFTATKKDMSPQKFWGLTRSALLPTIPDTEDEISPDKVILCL
T1 sequence (P51946 whole entry): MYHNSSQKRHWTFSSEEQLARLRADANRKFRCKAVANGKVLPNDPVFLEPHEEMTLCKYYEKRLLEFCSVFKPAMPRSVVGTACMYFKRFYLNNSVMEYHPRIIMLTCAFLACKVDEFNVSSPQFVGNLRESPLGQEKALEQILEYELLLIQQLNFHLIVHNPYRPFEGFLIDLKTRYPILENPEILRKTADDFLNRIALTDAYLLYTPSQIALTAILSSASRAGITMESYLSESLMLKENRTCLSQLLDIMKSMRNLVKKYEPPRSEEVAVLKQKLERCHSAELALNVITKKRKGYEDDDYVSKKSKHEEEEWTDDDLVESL
T1 sequence (P50613 whole entry): as the sequence (P50613 whole entry, looked up) above
T1 sequence (P51948 whole entry, further chain): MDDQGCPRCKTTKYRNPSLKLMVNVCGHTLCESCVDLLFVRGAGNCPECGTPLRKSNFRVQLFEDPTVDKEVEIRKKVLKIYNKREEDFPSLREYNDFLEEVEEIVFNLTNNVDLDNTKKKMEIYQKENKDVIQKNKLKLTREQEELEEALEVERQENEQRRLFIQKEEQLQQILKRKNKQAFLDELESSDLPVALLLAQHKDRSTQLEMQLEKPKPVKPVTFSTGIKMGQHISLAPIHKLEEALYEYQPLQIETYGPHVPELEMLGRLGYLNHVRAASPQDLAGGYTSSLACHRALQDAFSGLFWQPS
T3 sequence (P40337 whole entry, looked up): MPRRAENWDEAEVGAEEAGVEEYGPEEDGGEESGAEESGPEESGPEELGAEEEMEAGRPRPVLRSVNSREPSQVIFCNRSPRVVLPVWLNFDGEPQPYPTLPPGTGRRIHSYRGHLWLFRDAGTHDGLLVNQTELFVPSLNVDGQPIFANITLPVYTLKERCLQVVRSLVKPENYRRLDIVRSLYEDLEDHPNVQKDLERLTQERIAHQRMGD
T3 sequence (P50613 whole entry, looked up): as the sequence (P50613 whole entry, looked up) above

Compound	IC50 [1] [nM]	Activity [2]	Activity [3]	Activity [4]	Activity [5]	further results
CN(C)C[C@@H](NC(=O)N1Cc2c(NC(=O)c3ccc(C(=O)NCCOCCOCCOCCNc4cccc5c4C(=O)N(C4CCC(=O)NC4=O)C5=O)cc3)n[nH]c2C1(C)C)c1ccccc1 (some centres not stated)	17.7	inactive	inactive			
CC(=O)N[C@H](C(=O)N1C[C@H](O)C[C@H]1C(=O)N[C@@H](C)c1ccc(-c2scnc2C(=O)NCCCCCNC(=O)c2ccc(C(=O)Nc3n[nH]c4c3CN(C(=O)N[C@H](CN(C)C)c3ccccc3)C4(C)C)cc2)cc1)C(C)(C)C	8.6			Active	Active	
C=CC(=O)Nc1ccc(C(=O)Nc2n[nH]c3c2CN(C(=O)N[C@@H](CN(C)C)c2ccccc2)C3(C)C)cc1						Ki [6]: 2.2 nM
CCC(=O)Nc1ccc(C(=O)Nc2n[nH]c3c2CN(C(=O)N[C@@H](CN(C)C)c2ccccc2)C3(C)C)cc1						IC50 [7]: 6.8 nM; IC50 [8]: 1190 nM; IC50 [9]: 896 nM; IC50 [10]: 176 nM; IC50 [11]: 598 nM; IC50 [12]: 1630 nM
CN(C)C[C@@H](NC(=O)N1Cc2c(NC(=O)c3ccc(C(=O)NCCOCCOCCNc4cccc5c4C(=O)N(C4CCC(=O)NC4=O)C5=O)cc3)n[nH]c2C1(C)C)c1ccccc1 (some centres not stated)	6.4	inactive	inactive			
Cc1ncsc1-c1ccc([C@H](C)NC(=O)[C@@H]2C[C@@H](O)CN2C(=O)[C@@H](NC(=O)CCCNC(=O)c2ccc(C(=O)Nc3n[nH]c4c3CN(C(=O)N[C@H](CN(C)C)c3ccccc3)C4(C)C)cc2)C(C)(C)C)cc1	5.6			Active	Active	
Cc1ncsc1-c1ccc([C@H](C)NC(=O)[C@@H]2C[C@@H](O)CN2C(=O)[C@@H](NC(=O)CCCCCNC(=O)c2ccc(C(=O)Nc3n[nH]c4c3CN(C(=O)N[C@H](CN(C)C)c3ccccc3)C4(C)C)cc2)C(C)(C)C)cc1	8.1			Active	Active	
Cc1ncsc1-c1ccc([C@H](C)NC(=O)[C@@H]2C[C@@H](O)CN2C(=O)[C@@H](NC(=O)CCOCCNC(=O)c2ccc(C(=O)Nc3n[nH]c4c3CN(C(=O)N[C@H](CN(C)C)c3ccccc3)C4(C)C)cc2)C(C)(C)C)cc1	11.1			Active	Active	
Cc1ncsc1-c1ccc([C@H](C)NC(=O)[C@@H]2C[C@@H](O)CN2C(=O)[C@@H](NC(=O)CCOCCOCCNC(=O)c2ccc(C(=O)Nc3n[nH]c4c3CN(C(=O)N[C@H](CN(C)C)c3ccccc3)C4)cc2)C(C)(C)C)cc1	7.6			Active	Active	
Cc1ncsc1-c1ccc([C@H](C)NC(=O)[C@@H]2C[C@@H](O)CN2C(=O)[C@@H](NC(=O)CCNC(=O)c2ccc(C(=O)Nc3n[nH]c4c3CN(C(=O)N[C@H](CN(C)C)c3ccccc3)C4(C)C)cc2)C(C)(C)C)cc1	8.7			Active	Active	
Cc1ncsc1-c1ccc([C@H](C)NC(=O)[C@@H]2C[C@@H](O)CN2C(=O)[C@@H](NC(=O)CCCCOc2ccc(C(=O)Nc3n[nH]c4c3CN(C(=O)N[C@H](CN(C)C)c3ccccc3)C4(C)C)cc2)C(C)(C)C)cc1	12.6			Active	Active	
CN(C)C[C@@H](NC(=O)N1Cc2c(NC(=O)c3ccc(C(=O)NCCCCC#Cc4cccc5c4C(=O)N(C4CCC(=O)NC4=O)C5=O)cc3)n[nH]c2C1(C)C)c1ccccc1 (some centres not stated)	13.3	inactive	inactive			

More lines, main results first:

IC50 [1] [nM]	Activity [2]	Activity [3]	Activity [4]	Activity [5]	Compound	further results
11.3	inactive	inactive			CN(C)C[C@@H](NC(=O)N1Cc2c(NC(=O)c3ccc(C(=O)NCCOCCNc4cccc5c4C(=O)N(C4CCC(=O)NC4=O)C5=O)cc3)n[nH]c2C1(C)C)c1ccccc1 (some centres not stated)	
9.2	inactive	inactive			CN(C)C[C@@H](NC(=O)N1Cc2c(NC(=O)c3ccc(C(=O)NCCCCCOc4cccc5c4C(=O)N(C4CCC(=O)NC4=O)C5=O)cc3)n[nH]c2C1(C)C)c1ccccc1 (some centres not stated)	
34.4	inactive	inactive			CN(C)C[C@@H](NC(=O)N1Cc2c(NC(=O)c3ccc(C(=O)NCCCCCCCCOc4cccc5c4C(=O)N(C4CCC(=O)NC4=O)C5=O)cc3)n[nH]c2C1(C)C)c1ccccc1 (some centres not stated)	
6.7	inactive	inactive			CN(C)C[C@@H](NC(=O)N1Cc2c(NC(=O)c3ccc(C(=O)NCCNc4cccc5c4C(=O)N(C4CCC(=O)NC4=O)C5=O)cc3)n[nH]c2C1(C)C)c1ccccc1 (some centres not stated)	
9.4	inactive	inactive			CN(C)C[C@@H](NC(=O)N1Cc2c(NC(=O)c3ccc(C(=O)NCCCCCCNc4cccc5c4C(=O)N(C4CCC(=O)NC4=O)C5=O)cc3)n[nH]c2C1(C)C)c1ccccc1 (some centres not stated)	
13.4			Active	Active	Cc1ncsc1-c1ccc(CNC(=O)C2[C@@H](O)CCN2C(=O)C(NC(=O)C2(F)CC2)C(C)(C)C)c(OCCOCCOCCNC(=O)c2ccc(C(=O)Nc3n[nH]c4c3CN(C(=O)N[C@H](CN(C)C)c3ccccc3)C4(C)C)cc2)c1 (some centres not stated)	
			Active	Active	Cc1ncsc1-c1ccc([C@H](C)NC(=O)[C@@H]2C[C@@H](O)CN2C(=O)[C@@H](NC(=O)CCCCCc2ccc(C(=O)Nc3n[nH]c4c3CN(C(=O)N[C@H](CN(C)C)c3ccccc3)C4(C)C)cc2)C(C)(C)C)cc1	
